Experimental findings from ChEMBL document CHEMBL4680319, “Synthesis and evaluation of tiaprofenic acid-derived UCHL5 deubiquitinase inhibitors” (Bioorg Med Chem, 2021) are described below.

The target in assay [1] is T1, Ubiquitin carboxyl-terminal hydrolase isozyme L5 (Homo sapiens, UniProt Q9Y5K5).
T1 sequence (Q9Y5K5 whole entry): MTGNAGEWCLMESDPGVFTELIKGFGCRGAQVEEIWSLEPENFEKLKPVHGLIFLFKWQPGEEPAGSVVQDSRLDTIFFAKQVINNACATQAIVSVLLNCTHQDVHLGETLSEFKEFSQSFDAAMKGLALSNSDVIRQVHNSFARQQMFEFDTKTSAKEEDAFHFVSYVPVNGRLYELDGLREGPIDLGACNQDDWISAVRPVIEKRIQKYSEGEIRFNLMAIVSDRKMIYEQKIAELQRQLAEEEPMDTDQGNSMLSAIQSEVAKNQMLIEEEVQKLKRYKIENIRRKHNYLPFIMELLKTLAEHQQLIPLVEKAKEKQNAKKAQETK
Kind of assay: Inhibition of N-terminal His6-tagged recombinant human UCHL5 expressed in Escherichia coli BL21 (DE3) codon cells assessed as reduction in cleavage of Ubiquitin-Rhodamine110-glycine to Ubiquitin and Rhodamine110-glycine using Ub-Rho 110 as substrate incubated for 30 mins by fluorescence based assay. The essentials: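 His-tagged human UCHL5 from pET151 in E. coli BL21(DE3) codon+ RIL, Ni-NTA purified; 0.464 nM enzyme, 1 μM Ub-Rho in 50 mM Tris-HCl pH 7.5, 150 mM NaCl, 0.1 mg/ml ovalbumin, 0.5 mM EDTA, 2.5 mM DTT; started by enzyme addition.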

For assay [2], the target named is T2, Ubiquitin carboxyl-terminal hydrolase isozyme L5 (Homo sapiens) (UniProt Q9Y5K5).
T2 sequence (whole entry): T1 sequence (Q9Y5K5 whole entry)
Kind of assay: Potency index, ratio of (R)-tiaprofenic acid IC50 to test compound IC50 for inhibition of N-terminal His6-tagged recombinant human UCHL5 expressed in Escherichia coli BL21 (DE3) codon cells incubated for 30 mins by fluorescence based assay.

Assay [3] concerns the target Ubiquitin carboxyl-terminal hydrolase isozyme L1 (Homo sapiens) (UniProt P09936). Nature of the assay: (§1) Inhibition of recombinant human N-terminal MET and His6-tagged UCHL1 (Gln2 to Ala223 residues) expressed in Escherichia coli assessed as reduction in cleavage of Ubiquitin-Rhodamine110-glycine to Ubiquitin and Rhodamine110-glycine using Ub-Rho 110 as substrate incubated for 30 mins by fluorescence based assay. In a few lines: (§2)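 Commercial enzymes at UCHL1 1.2 nM or UCHL3 32 pM, with 1 μM Ub-Rho in 50 mM Tris-HCl pH 7.5, 150 mM NaCl, 0.1 mg/ml ovalbumin, 0.5 mM EDTA, 2.5 mM DTT.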

For assay [4], the target named is T3, Ubiquitin carboxyl-terminal hydrolase isozyme L1 (Homo sapiens, UniProt P09936).
T3 sequence (P09936 whole entry): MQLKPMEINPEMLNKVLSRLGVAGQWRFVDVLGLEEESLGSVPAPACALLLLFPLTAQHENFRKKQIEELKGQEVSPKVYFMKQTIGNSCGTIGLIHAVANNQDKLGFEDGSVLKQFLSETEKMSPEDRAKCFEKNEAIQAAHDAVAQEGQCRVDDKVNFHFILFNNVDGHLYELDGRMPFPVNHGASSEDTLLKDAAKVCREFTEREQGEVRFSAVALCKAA
The assay is described as §1. In a few lines:
as §2

In assay [5] the target is T4, Ubiquitin carboxyl-terminal hydrolase isozyme L3 (Homo sapiens, UniProt P15374).
T4 sequence (P15374 whole entry): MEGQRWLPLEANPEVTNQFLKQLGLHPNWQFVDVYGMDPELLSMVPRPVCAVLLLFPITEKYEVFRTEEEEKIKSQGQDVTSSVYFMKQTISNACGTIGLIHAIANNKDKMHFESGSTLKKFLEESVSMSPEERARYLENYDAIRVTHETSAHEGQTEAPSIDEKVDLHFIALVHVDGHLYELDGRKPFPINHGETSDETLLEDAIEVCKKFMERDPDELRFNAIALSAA
Kind of assay: (§3) Inhibition of recombinant human UCHL3 assessed as reduction in cleavage of Ubiquitin-Rhodamine110-glycine to Ubiquitin and Rhodamine110-glycine using Ub-Rho 110 as substrate incubated for 30 mins by fluorescence based assay. In a few lines: as §2

Assay [6] concerns the target T5, Ubiquitin carboxyl-terminal hydrolase isozyme L3 (Homo sapiens) (UniProt P15374).
T5 sequence (whole entry): T4 sequence (P15374 whole entry)
The assay is described as §3. In a few lines: as §2

The target in assay [7] is T2, Ubiquitin carboxyl-terminal hydrolase isozyme L5 (Homo sapiens). Kind of assay: Inhibition of UCHL5 in human MDA-MB-231 cells assessed as reduction in enzyme-Ub-VS conjugation at 25 to 50 uM preincubated for 30 mins followed by incubation with Ub-VS for 11 mins in presence of Ub-VS by Western blot analysis. The format is cell-based. The conditions noted are these: dose 25-50 µM, time 41.0 min. In a few lines: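 Lysate (20 μg protein) preincubated with inhibitor 30 min at RT in same buffer without detergent, then Ub-VS 1 μM for 11 min at RT; SDS quench, 12% SDS-PAGE, anti-UCHL5 and β-actin blot; 2 independent experiments.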

For a further assay, the species on record is Homo sapiens. Kind of assay: Inhibition of N-terminal His6-tagged recombinant human UCHL5 […] N-terminal GST/His6-tagged RPN13 in Escherichia coli BL21 (DE3) codon cells assessed as reduction in cleavage of Ubiquitin-Rhodamine110-glycine to Ubiquitin and Rhodamine110-glycine using Ub-Rho 110 as substrate at 100 uM incubated for 30 mins by fluorescence based assay relative to control. The essentials:
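UCHL5 (0.464 nM, His-tagged, Ni-NTA purified from E. coli) combined with separately expressed Rpn13 (915 nM); each derivative tested at 100 μM. Buffer 50 mM Tris-HCl pH 7.5, 150 mM NaCl, 0.1 mg/ml ovalbumin, 0.5 mM EDTA, 2.5 mM DTT. Reaction started with UCHL5; Ub-Rho 1 μM; fluorescence ex 485/em 535 nm read over 30 min at RT. n = 2 independent experiments.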

Calls of active or inactive are those of the source. The rule behind the calls is not given here.

The IC50 is the concentration at which inhibition is half-maximal. Turning to `Nc1ccc(-c2cn(Cc3cccc(-c4ccccc4C(=O)O)c3)nn2)cc1`, the IC50 in assay [1] came to 116 µM.

Consider `Nc1ccc(-c2cn(Cc3cc(C(=O)O)cc(-c4ccccc4C(=O)O)c3)nn2)cc1`, for which, in assay [1], the IC50 is 80.5 µM.

For the compound `CC(=O)Nc1ccc(-c2cn(Cc3cc(C(=O)O)cc(-c4ccccc4C(=O)O)c3)nn2)cc1`, in assay [1], the IC50 came to 80.9 µM.

`NS(=O)(=O)Nc1ccc(-c2cn(Cc3cc(C(=O)O)cc(-c4ccccc4C(=O)O)c3)nn2)cc1`: in assay [1], the IC50 amounted to 84.5 µM.

As to `CC(C(=O)O)c1ccc(C(=O)c2cccc(-c3ccccc3C(=O)O)c2)s1` (stereo not given), the Ratio IC50 in assay [2] amounted to 33. In addition, in assay [1], the IC50 was 89.1 µM.

Turning to `CC(C(=O)O)c1ccc(C(=O)c2ccccc2)s1` (stereo not given) [TIAPROFENIC ACID], the IC50 in assay [1] turned out to be 2950 µM.

As for `CC(=O)Nc1cccc(-c2cn(Cc3cc(C(=O)O)cc(-c4ccccc4C(=O)O)c3)nn2)c1`, the IC50 in assay [1] came out at 96.2 µM.

On to `Nc1ccc(-c2cn(Cc3cc(C(=O)O)cc(-c4ccc(C(=O)O)cc4)c3)nn2)cc1`, for which, in assay [1], the IC50 was 284 µM.

As to `O=C(O)c1cc(Cn2cc(-c3cccnc3)nn2)cc(-c2ccccc2C(=O)O)c1`, in assay [1], the IC50 amounted to 252 µM.

With `CC(C(=O)O)c1ccc(C(=O)c2cccc(-c3occc3C(=O)O)c2)s1` (stereo not given), in assay [1], the IC50 is 75.7 µM.

Broadly, the inhibition is the drop in the measured response relative to a control, in per cent. As to `Nc1ccc(-c2cn(Cc3cc(C(=O)O)cc(-c4cccc(C(=O)O)c4)c3)nn2)cc1`, the inhibition result was “Dose-dependent effect” in assay [3], “Dose-dependent effect” in assay [6] and 70% in the assay filed under Homo sapiens. The values for the IC50 in assay [4], in assay [5] and in assay [1] were 92 µM, 74 µM and 32.9 µM, respectively. The inhibition result in assay [7] is “Active”.

As to `O=C(O)c1cc(Cn2cc(-c3ccc(NC(=O)c4ccccc4)cc3)nn2)cc(-c2ccccc2C(=O)O)c1`, the IC50 in assay [1] turned out to be 215 µM.

Take `Nc1cccc(-c2cn(Cc3cc(C(=O)O)cc(-c4ccccc4C(=O)O)c3)nn2)c1`: the IC50 in assay [1] is 72.6 µM.
